Values joined by “and” are separate entries in the source; they are usually repeats but may differ in a detail not shown here. Equal entries are not always repeated.
Key:
Type in all cases: in vitro ADME
[1] = molecular target: T1, CYP2C8 (Homo sapiens, UniProt P10632); test: Projected involvement in C152 metabolism in HLM
T1 sequence (P10632 1-490): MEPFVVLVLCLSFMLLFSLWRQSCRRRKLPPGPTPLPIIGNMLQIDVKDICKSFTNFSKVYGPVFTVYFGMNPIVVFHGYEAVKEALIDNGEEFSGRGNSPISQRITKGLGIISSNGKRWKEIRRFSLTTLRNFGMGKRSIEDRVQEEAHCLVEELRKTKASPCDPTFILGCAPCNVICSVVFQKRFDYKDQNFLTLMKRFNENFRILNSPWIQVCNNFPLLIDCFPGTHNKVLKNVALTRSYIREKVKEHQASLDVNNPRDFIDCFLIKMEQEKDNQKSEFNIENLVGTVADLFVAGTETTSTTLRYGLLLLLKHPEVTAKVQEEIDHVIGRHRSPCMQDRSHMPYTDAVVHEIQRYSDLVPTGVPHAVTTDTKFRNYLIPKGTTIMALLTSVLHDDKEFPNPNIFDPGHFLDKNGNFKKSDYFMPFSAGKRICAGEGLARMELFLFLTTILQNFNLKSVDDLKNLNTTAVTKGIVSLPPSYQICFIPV

[2] = molecular target: T2, CYP2B6 (Homo sapiens, UniProt P20813); test: Projected involvement in C152 metabolism in HLM
T2 sequence (P20813 1-491): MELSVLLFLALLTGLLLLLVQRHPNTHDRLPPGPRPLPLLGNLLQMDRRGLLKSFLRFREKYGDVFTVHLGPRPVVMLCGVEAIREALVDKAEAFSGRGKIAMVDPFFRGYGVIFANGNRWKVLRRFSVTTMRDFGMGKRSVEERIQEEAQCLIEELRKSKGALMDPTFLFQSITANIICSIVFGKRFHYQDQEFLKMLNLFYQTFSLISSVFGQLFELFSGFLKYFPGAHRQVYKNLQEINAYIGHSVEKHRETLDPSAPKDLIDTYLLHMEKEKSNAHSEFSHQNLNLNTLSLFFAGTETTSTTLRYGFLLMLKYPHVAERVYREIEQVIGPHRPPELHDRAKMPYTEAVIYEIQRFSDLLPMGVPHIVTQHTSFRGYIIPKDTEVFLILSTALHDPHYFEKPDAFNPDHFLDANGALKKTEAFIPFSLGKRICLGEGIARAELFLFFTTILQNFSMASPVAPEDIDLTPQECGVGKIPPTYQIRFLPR
Outline: (§1)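 Calculated values, no new incubations. Each of seven C152-metabolizing P450s has a fractional content in the pooled HLM P450 pool (LC-MS/MS MRM). That fraction is multiplied by its Supersome Vmax (saturation) or by its rate at 30 μM C152 from Hill or Michaelis–Menten parameters. Expected participation (% TNR) is each normalized rate divided by the sum of all seven.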

[3] = molecular target: T3, CYP3A4 (Homo sapiens, UniProt P08684); test: Formation of C151 from C152; conditions: SS(3A4)
Outline: (§2)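 Probes hold 5–20 pmol P450 in 0.1 M Na-HEPES pH 7.4 with 60 mM KCl. C152 added from 0.5 or 4 mM acetone stock; reaction started with 500 μM NADPH (final), run 5 min at 30 °C with shaking. Quenched with isopropanol containing phenacetin internal standard, then centrifuged. C151 quantified by reverse-phase LC with ESI-positive MRM MS/MS (m/z 230.16→157.2). Michaelis–Menten or Hill fit; normalized per P450 (Supersomes) or CPR (HLM).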

[4] = molecular target: T3, CYP3A4; test: C152 metabolism; conditions: for Specific rate: CYP3A4
Outline: (§3)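 Human P450s in Supersomes that co-express human CPR and cytochrome b5. Reaction in 0.1 M Na-HEPES pH 7.4 with 60 mM KCl, stirred at 30 °C. C152 0.1–30 μM added from acetone stock; 200 μM NADPH starts it. Fluorescence rise read at 500 nm (isosbestic, mono-demethylation step). Rate is the linear slope over 3–5 min, scaled by the C151–C152 fluorescence difference. Michaelis–Menten or Hill fit, Vmax per P450, 2–6 runs; rate at 30 μM computed from fit.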

[5] = molecular target: T4, CYP3A5 (Homo sapiens, UniProt P20815); test: Projected involvement in C152 metabolism in HLM
Outline: as §1

[6] = molecular target: CYP2C9 (Homo sapiens, UniProt P11712); test: Projected involvement in C152 metabolism in HLM
Outline: as §1

[7] = molecular target: CYP2C19 (Homo sapiens, UniProt P33261); test: Projected involvement in C152 metabolism in HLM
Outline: as §1

[8] = test system: human liver microsomes (HLM); test: Formation of C151 from C152
Outline: as §2

[9] = molecular target: T4, CYP3A5; test: C152 metabolism; conditions: for Specific rate: CYP3A5
Outline: as §3

[10] = molecular target: CYP2E1 (Homo sapiens, UniProt P05181); test: C152 metabolism by Supersomes containing CYP2E1; conditions: recombinant CYP2E1 Supersomes
[11] = at saturation of all P450 species
[12] = at saturation of all P450 species, % TNR
[13] = at 30 μM C152, calculated from fit parameters
[14] = at saturation (Vmax in Supersomes)

T3 sequence (P08684 2-503 limits assumed): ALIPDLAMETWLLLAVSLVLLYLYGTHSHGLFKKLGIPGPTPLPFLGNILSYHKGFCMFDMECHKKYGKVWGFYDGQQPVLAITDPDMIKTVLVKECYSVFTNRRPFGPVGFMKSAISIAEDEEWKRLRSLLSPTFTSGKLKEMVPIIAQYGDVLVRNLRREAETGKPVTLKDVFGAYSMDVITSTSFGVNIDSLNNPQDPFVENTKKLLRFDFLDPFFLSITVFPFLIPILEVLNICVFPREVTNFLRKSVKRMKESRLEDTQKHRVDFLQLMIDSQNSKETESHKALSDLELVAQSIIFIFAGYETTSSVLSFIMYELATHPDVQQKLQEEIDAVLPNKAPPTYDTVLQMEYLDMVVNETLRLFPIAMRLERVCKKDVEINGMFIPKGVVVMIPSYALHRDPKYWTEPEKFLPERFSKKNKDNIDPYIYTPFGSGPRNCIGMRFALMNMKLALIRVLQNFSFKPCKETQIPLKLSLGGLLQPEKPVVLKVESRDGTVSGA
CYP2C9, sequence (P11712 whole entry): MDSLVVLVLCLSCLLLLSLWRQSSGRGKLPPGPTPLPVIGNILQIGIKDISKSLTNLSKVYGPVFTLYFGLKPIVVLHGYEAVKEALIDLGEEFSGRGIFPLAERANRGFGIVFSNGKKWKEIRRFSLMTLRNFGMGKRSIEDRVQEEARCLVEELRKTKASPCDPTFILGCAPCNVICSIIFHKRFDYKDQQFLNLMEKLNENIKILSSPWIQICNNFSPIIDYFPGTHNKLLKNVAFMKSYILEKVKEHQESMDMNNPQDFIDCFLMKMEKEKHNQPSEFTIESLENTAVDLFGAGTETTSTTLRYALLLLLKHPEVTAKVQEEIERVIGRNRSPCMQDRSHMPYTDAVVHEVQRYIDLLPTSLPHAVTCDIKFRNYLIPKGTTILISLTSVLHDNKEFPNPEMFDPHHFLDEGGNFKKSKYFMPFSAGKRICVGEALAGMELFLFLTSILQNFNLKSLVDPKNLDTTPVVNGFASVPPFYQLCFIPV
CYP2C19, sequence (P33261 whole entry): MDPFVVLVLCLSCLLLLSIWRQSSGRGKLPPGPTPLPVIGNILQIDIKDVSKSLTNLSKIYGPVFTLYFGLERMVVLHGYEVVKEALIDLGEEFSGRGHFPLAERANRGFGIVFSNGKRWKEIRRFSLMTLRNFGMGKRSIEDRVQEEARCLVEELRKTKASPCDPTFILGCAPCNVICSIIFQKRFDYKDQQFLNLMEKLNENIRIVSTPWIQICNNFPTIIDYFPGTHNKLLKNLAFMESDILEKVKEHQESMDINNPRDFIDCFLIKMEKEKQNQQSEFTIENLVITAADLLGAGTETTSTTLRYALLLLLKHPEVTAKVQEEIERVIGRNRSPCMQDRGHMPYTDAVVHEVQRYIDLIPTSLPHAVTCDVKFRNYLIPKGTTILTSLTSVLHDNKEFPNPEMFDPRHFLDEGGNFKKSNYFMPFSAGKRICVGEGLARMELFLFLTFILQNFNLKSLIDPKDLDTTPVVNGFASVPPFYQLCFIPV
T4 sequence (P20815 whole entry): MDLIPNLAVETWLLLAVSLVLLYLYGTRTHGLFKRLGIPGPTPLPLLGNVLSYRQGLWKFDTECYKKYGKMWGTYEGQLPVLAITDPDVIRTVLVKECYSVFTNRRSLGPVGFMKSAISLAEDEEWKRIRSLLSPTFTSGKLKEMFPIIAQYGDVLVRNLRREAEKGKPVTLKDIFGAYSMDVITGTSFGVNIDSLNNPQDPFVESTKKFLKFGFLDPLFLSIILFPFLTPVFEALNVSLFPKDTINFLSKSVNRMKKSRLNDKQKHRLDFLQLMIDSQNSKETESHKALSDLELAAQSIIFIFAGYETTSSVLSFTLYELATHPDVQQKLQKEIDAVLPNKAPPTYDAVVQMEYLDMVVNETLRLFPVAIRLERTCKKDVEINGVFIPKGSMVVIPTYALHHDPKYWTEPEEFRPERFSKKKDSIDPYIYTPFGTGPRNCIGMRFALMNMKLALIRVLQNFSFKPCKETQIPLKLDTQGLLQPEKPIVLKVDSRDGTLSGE
CYP2E1, sequence (P05181 whole entry): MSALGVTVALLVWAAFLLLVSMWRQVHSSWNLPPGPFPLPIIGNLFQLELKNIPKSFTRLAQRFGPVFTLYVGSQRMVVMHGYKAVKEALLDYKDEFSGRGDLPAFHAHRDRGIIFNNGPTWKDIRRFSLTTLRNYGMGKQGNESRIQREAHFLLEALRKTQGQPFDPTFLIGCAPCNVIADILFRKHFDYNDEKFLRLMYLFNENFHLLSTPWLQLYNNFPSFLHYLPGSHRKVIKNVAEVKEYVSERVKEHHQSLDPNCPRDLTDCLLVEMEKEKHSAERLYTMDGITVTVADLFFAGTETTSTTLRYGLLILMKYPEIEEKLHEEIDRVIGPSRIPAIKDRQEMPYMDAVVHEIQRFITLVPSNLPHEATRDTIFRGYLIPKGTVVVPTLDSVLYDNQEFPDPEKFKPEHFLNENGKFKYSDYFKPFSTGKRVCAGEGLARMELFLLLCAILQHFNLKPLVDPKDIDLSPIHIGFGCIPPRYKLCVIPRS

CN(C)c1ccc2c(C(F)(F)F)cc(=O)oc2c1 [C152, 7-Dimethylamino-4-trifluromethylcoumarin]
Normalized rate ([1]; at 30 μM C152): 0.020 min⁻¹
Expected participation ([1]; at 30 μM C152, % TNR): 0.16%
Normalized rate [1, 11]: 0.022 min⁻¹
Expected participation [1, 12]: 0.17%
Normalized rate ([2]; at 30 μM C152): 0.863 min⁻¹
Expected participation ([2]; at 30 μM C152, % TNR): 7.10%
Normalized rate [2, 11]: 0.914 min⁻¹
N, Hill coefficient (Formation of C151, LC-MS) [3]: 1.4±0.4
Fraction of C151 formed, LC-MS ([3]; C151 formed over total C152 metabolized): 5.4±2.4%
Vmax (Formation of C151, LC-MS) ([3]; mol C151 formed per mol P450 per min): 0.94 ± 0.41 min⁻¹
Km ([3]; read-out: KM or S50 (Formation of C151, LC-MS), Hill fit (S50)): 6.4 ± 1.1 µM
Specific rate [4, 13]: 16.5 min⁻¹
Specific rate [4, 14]: 17.3 min⁻¹
N, Hill coefficient (C152 metabolism, fluorimetric assay) ([4]; SS(3A4)): 1.6±0.2
Vmax (C152 metabolism, fluorimetric assay) ([4]; SS(3A4), mol C152 per mol P450 per min): 17 ± 3 min⁻¹
Fraction of C151 formed, Fluorimetry ([4]; SS(3A4), scanning fluorimetry with PCA): 2.5±0.3%
Km ([4]; read-out: KM or S50 (C152 metabolism, fluorimetric assay), SS(3A4), Hill fit (S50), 30 °C, pH 7.4): 4.5 ± 1.2 µM
Normalized rate ([5]; at 30 μM C152): 0.074 min⁻¹
Expected participation ([5]; at 30 μM C152, % TNR): 0.61%
Normalized rate [5, 11]: 0.120 min⁻¹
Expected participation [5, 12]: 0.91%
Normalized rate ([6]; at 30 μM C152): 0.496 min⁻¹
Expected participation ([6]; at 30 μM C152, % TNR): 4% and 4.08%
Normalized rate [6, 11]: 0.981 min⁻¹
Normalized rate ([7]; at 30 μM C152): 0.026 min⁻¹
Expected participation ([7]; at 30 μM C152, % TNR): 0.2% and 0.22%
Normalized rate [7, 11]: 0.031 min⁻¹
Expected participation [7, 12]: 0.24%
Vmax (Formation of C151, LC-MS) ([8]; mol C151 formed, normalized per CPR): 1.3 ± 0.2 min⁻¹
Km ([8]; read-out: KM or S50 (Formation of C151, LC-MS), Michaelis-Menten fit): 3 ± 0.5 µM
Specific rate [9, 13]: 9.5 min⁻¹
Specific rate [9, 14]: 15.3 min⁻¹
Vmax (C152 metabolism, fluorimetric assay) ([9]; SS(3A5), mol C152 per mol P450 per min): 15 ± 4 min⁻¹
Km ([9]; read-out: KM or S50 (C152 metabolism, fluorimetric assay), SS(3A5), Michaelis-Menten fit, 30 °C, pH 7.4): 19 ± 9 µM
activity with C152 [10]: no detectable activity

From article PMC7740640 (Xenobiotica; the fate of foreign compounds in biological …, 2020)
